Reference: ChEMBL document CHEMBL4043227, “Novel xanthone-polyamine conjugates as catalytic inhibitors of human topoisomerase IIα” (Bioorg Med Chem Lett, 2017)
Active and inactive are the calls of the source. No cut-off for these calls is given here.

Columns and labels:
[1] = molecular target: T1, DNA topoisomerase 2-alpha (Homo sapiens, UniProt P11388); experiment: (§1) Poison activity at recombinant human topoisomerase-2alpha expressed in Saccharomyces cerevisiae JEL1 harboring topoisomerase1 deletion mutant assessed as enzyme-mediated supercoiled pBR322 cleavable complex formation up to 10 uM after 6 mins by ethidium bromide staining based agarose gel electrophoresis
Summary of the method: (§2)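 Double-strand DNA cleavage by topo IIα (150 nM) on negatively supercoiled DNA, tested at 2.5, 10, 50 and 100 µM (one compound only up to 10 µM). Linear form III is resolved from forms I and II on ethidium-stained gels. Cleavage is normalised to the no-drug control set to 1, with 100 µM etoposide as reference. SD of 2-3 independent experiments.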
Target sequence in this assay (P11388 whole entry): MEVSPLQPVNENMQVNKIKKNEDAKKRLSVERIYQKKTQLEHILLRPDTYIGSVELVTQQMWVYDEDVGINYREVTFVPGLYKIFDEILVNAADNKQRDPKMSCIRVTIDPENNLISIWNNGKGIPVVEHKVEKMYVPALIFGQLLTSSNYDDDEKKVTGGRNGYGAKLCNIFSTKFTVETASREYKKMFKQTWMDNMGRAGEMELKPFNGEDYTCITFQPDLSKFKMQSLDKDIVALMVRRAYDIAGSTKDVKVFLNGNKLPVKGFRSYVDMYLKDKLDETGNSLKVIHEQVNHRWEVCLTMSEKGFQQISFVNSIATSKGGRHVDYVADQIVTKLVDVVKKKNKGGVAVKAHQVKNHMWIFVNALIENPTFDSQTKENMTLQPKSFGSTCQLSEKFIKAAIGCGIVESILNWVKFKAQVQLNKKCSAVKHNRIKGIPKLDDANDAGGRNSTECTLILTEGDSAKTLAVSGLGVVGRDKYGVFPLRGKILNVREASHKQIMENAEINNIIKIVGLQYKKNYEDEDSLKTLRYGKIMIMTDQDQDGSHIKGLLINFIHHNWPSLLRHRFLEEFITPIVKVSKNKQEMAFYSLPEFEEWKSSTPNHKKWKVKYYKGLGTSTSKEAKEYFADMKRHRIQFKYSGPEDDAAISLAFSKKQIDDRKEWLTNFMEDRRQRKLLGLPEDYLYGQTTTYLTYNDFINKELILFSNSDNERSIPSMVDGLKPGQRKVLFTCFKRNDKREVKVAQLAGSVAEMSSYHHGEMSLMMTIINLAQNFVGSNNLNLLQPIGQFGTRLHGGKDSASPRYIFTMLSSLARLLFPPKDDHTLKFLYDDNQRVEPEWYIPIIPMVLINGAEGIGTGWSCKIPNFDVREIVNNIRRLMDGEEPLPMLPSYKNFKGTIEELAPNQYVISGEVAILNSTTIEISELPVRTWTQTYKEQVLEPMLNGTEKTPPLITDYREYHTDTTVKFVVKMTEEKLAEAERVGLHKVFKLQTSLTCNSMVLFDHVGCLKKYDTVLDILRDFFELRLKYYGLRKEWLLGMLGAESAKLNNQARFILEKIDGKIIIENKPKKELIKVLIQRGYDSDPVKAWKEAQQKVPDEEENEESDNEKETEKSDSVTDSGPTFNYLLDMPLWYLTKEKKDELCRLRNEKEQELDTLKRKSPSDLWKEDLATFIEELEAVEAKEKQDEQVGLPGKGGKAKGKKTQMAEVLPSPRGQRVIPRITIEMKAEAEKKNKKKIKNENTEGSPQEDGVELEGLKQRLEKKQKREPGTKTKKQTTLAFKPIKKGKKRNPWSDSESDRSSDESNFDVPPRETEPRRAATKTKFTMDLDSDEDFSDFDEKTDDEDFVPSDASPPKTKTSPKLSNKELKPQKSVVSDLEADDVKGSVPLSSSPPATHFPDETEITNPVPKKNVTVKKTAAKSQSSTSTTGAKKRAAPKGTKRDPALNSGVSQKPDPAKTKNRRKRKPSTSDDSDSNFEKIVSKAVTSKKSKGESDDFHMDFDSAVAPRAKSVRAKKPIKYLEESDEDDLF

[2] = Solubility of the compound in Tris-HCl at pH 7.9 at 50 to 100 uM; format: physicochemical; details: buffer, pH 7.9, 100 µM
[3] = molecular target: T1, DNA topoisomerase 2-alpha; experiment: Ratio of IC50 for recombinant human topoisomerase-2alpha expressed in Saccharomyces cerevisiae JEL1 harboring topoisomerase1 deletion mutant assessed as enzyme-mediated decatenation of kinetoplast DNA to IC50 for recombinant human topoisomerase-2alpha catalytic activity expressed in Saccharomyces cerevisiae JEL1 harboring topoisomerase1 deletion mutant assessed as reduction in supercoiled pBR322 DNA relaxation
Target sequence in this assay (P11388 whole entry): as above

[4] = molecular target: T1, DNA topoisomerase 2-alpha; experiment: as §1, with “Inhibition of” for “Poison activity at”, “in presence of CaCl2” for “after 6 mins”
Summary of the method: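 Cleavage reactions contain CaCl2, which raises baseline topo IIα DNA cleavage about 10- to 15-fold. Enzyme at 150 nM with negatively supercoiled DNA. Xanthones are tested up to 10 µM, with no-enzyme and enzyme-only controls.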
Target sequence in this assay (P11388 whole entry): as above

[5] = molecular target: T1, DNA topoisomerase 2-alpha; experiment: (§3) Inhibition of 150 nM recombinant human topoisomerase-2alpha catalytic activity expressed in Saccharomyces cerevisiae JEL1 harboring topoisomerase1 deletion mutant assessed as reduction in supercoiled pBR322 DNA relaxation at 10 uM after 4 mins by ethidium bromide staining based agarose gel electrophoresis
Summary of the method: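 Control relaxation run at high enzyme (150 nM topo IIα) to match the cleavage assay. Negatively supercoiled DNA substrate, with no-enzyme and enzyme-only controls, read on gel.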
Target sequence in this assay (P11388 whole entry): as above

[6] = molecular target: T1, DNA topoisomerase 2-alpha; experiment: as §3, with “enzyme-mediated relaxed” for “supercoiled”, “strand passage” for “relaxation at 10 uM”, “2” for “4”, “mins in presence of APP(NH)P” for “mins”
Summary of the method: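 Topo IIα at 150 nM with relaxed DNA as substrate, ATP replaced by the non-hydrolysable analogue APP(NH)P, so only events up to strand passage are scored. Catenated DNA is read at the gel origin against relaxed DNA bands, with no-enzyme and enzyme-only controls. Gels represent at least 3 independent experiments.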
Target sequence in this assay (P11388 whole entry, looked up, stated change not applied): as the sequence (P11388 whole entry) above

[7] = molecular target: T1, DNA topoisomerase 2-alpha; experiment: Inhibition of recombinant human topoisomerase-2alpha expressed in Saccharomyces cerevisiae JEL1 harboring topoisomerase1 deletion mutant assessed as reduction in etoposide induced enzyme-mediated DNA cleavage up to 10 uM by ethidium bromide staining based agarose gel electrophoresis
Summary of the method: (§4)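 Competition assay: 5-100 µM xanthone (one compound only up to 10 µM, for solubility) is added with 100 µM etoposide. Enzyme double-strand break levels are expressed relative to etoposide alone, set to 100%. Mean ± SD of 2-3 independent experiments.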
Target sequence in this assay (P11388 whole entry): as above

[8] = molecular target: T1, DNA topoisomerase 2-alpha; experiment: Inhibition of 3 nM recombinant human topoisomerase-2alpha catalytic activity expressed in Saccharomyces cerevisiae JEL1 harboring topoisomerase1 deletion mutant assessed as reduction in supercoiled pBR322 DNA relaxation after 4 mins by ethidium bromide staining based agarose gel electrophoresis
Summary of the method: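 Topo IIα at 3 nM relaxes negatively supercoiled DNA, with no-enzyme and enzyme-only controls. Supercoiled (form I) and nicked (form II) bands are resolved on gel, and IC50 is estimated from the gels. Gels represent 2-4 independent experiments.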
Target sequence in this assay (P11388 whole entry, looked up, stated change not applied): as the sequence (P11388 whole entry) above

[9] = molecular target: T1, DNA topoisomerase 2-alpha; experiment: as §1, with “formation at 2.5” for “formation up”, “to 100” for “to 10”; summary of the method: as §2
Target sequence in this assay (P11388 whole entry): as above

[10] = molecular target: T1, DNA topoisomerase 2-alpha; experiment: as §3, with “of” for “of 150 nM”, “in presence of spermine” for “after 4 mins”
Summary of the method: (§5)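 Negatively supercoiled plasmid relaxed by 3 nM topoisomerase IIα with polyamine (spermidine or spermine) added. Controls were DNA without enzyme and enzyme without inhibitor. Products resolved on gels with supercoiled (form I) and nicked (form II) markers, then quantified. Error bars are standard error of the mean for 2 independent experiments.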

[11] = molecular target: T1, DNA topoisomerase 2-alpha; experiment: as §3, with “of” for “of 150 nM”, “in presence of spermidine” for “after 4 mins”; summary of the method: as §5
[12] = molecular target: T1, DNA topoisomerase 2-alpha; experiment: as §3, with “3” for “150”
Summary of the method: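 Relaxation of negatively supercoiled plasmid by 3 nM topoisomerase IIα was read from gel mobility (supercoiled form I vs nicked form II). Controls were DNA without enzyme and enzyme-treated DNA without compound. Gels are representative of 2-4 independent experiments.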

[13] = molecular target: T1, DNA topoisomerase 2-alpha; experiment: Inhibition of recombinant human topoisomerase-2alpha expressed in Saccharomyces cerevisiae JEL1 harboring topoisomerase1 deletion mutant assessed as reduction in etoposide induced enzyme-mediated DNA cleavage up to 100 uM by ethidium bromide staining based agarose gel electrophoresis; summary of the method: as §4
[14] = molecular target: T1, DNA topoisomerase 2-alpha; experiment: Inhibition of recombinant human topoisomerase-2alpha expressed in Saccharomyces cerevisiae JEL1 harboring topoisomerase1 deletion mutant assessed as reduction in enzyme-mediated [gamma32P]ATP hydrolysis using relaxed pBR322 DNA as substrate after 8 mins
Target sequence in this assay (P11388 whole entry, looked up, stated change not applied): as the sequence (P11388 whole entry) above

[15] = molecular target: T1, DNA topoisomerase 2-alpha; experiment: Inhibition of recombinant human topoisomerase-2alpha expressed in Saccharomyces cerevisiae JEL1 harboring topoisomerase1 deletion mutant assessed as reduction in enzyme-mediated [gamma32P]ATP hydrolysis up to 50 uM after 8 mins

| Ratio IC50 [3] | inhibition [4] | inhibition [5] | IC50 [8] [µM] | Compound | Activity [9] | further results |
| --- | --- | --- | --- | --- | --- | --- |
| 2 to 3 | inactive | Active |  | Cl.Cl.Cl.Cl.NCCCNCCCCNCCCNCC(O)COc1cc(O)c2c(=O)c3ccccc3oc2c1 (stereo not given) |  | Activity [1]: inactive; solubility [2]: Insoluble; IC50 [6]: < 10 µM; inhibition [7]: Active |
|  |  |  | > 1000 | NCCCNCCCCNCCCN [SPERMINE] |  |  |
|  |  |  | 100 | CCCCNCC(O)COc1cc(O)c2c(=O)c3ccccc3oc2c1 (stereo not given) | inactive |  |
| 2 to 3 | inactive | inactive | ≥ 100 | O=c1c2ccccc2oc2cc(O)cc(O)c12 | inactive | inhibition [10]: inactive; inhibition [11]: inactive; inhibition [12]: inactive |
| 2 to 3 | inactive | Active | 1 | NCCCNCC(O)COc1cc(O)c2c(=O)c3ccccc3oc2c1 (stereo not given) | inactive | inhibition [13]: Active |
| 2 to 3 | inactive | Active |  | NCCCCNCCCNCC(O)COc1cc(O)c2c(=O)c3ccccc3oc2c1 (stereo not given) | inactive | IC50 [6]: < 10 µM; IC50 [14]: 10 µM; inhibition [15]: inactive; inhibition [13]: Active |
|  |  |  | 2.5 to 5 | NCCCCNCC(O)COc1cc(O)c2c(=O)c3ccccc3oc2c1 (stereo not given) | inactive |  |
|  |  |  | > 1000 | NCCCCNCCCN [SPERMIDINE] |  |  |
